Test results reported in ChEMBL document CHEMBL2396536, “Curcuminoids block TGF-β signaling in human breast cancer cells and limit osteolysis in a murine model of breast cancer bone metastasis” (J Nat Prod, 2013).
pIC50: −log10 of the molar value. The source made the active and inactive calls. No cut-off for these calls is given here.

Legend:
[1] = biological target: Mothers against decapentaplegic homolog 2 (Homo sapiens) (UniProt Q15796); assay: Inhibition of TGF-beta-induced Smad2 phosphorylation in human MDA-MB-231 cells treated 12 hrs before TGF-beta challenge measured after 1 hr by Western blotting; type: cell-based
Mothers against decapentaplegic homolog 2 (Homo sapiens), sequence (Q15796 whole entry): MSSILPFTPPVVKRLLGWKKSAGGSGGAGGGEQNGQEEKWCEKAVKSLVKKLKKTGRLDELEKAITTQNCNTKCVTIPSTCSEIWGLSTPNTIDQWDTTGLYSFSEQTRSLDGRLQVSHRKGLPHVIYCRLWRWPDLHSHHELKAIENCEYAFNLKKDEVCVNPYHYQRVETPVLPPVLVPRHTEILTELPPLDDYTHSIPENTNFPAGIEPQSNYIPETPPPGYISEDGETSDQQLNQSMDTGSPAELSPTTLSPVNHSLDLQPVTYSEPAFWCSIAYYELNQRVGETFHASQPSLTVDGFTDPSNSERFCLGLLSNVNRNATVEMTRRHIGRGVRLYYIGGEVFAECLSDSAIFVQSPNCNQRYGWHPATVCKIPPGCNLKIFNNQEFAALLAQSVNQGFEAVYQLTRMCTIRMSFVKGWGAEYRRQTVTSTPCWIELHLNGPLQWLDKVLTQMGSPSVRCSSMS
Method in brief: (§1)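 Subconfluent MDA-MB-231 pre-treated 12 h with compound (80 μM), then TGF-β (5 ng/mL) for 1 h. RIPA whole-cell lysates (18 μg) run on SDS-PAGE and transferred to PVDF. Probed with rabbit anti-phospho-Smad2, phospho-Smad3, phospho-p38 or Ets-1 (1:1000, overnight, 4 °C). β-actin used as loading control. Chemiluminescent detection; three independent experiments.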

[2] = system: Mus musculus; assay: Toxicity in human MDA-MB-231 cells xenografted athymic nude mouse left cardiac ventricle assessed as effect on liver weight at 25 mg/kg, ip administered every other day for 3 weeks (reference value: 1 +/- 0.10 gram); type: organism-based, Heart; parameters: dose 25 mg/kg, route intraperitoneal; settings: in vivo, 504 h
[3] = system: Mus musculus; assay: Toxicity in human MDA-MB-231 cells xenografted athymic nude mouse left cardiac ventricle assessed as effect on alanine aminotransferase at 25 mg/kg, ip administered every other day for 3 weeks (reference value: 7.04 +/- 2.2 U/L); type: organism-based, Heart; parameters: dose 25 mg/kg, route intraperitoneal; settings: in vivo, 504 h
[4] = system: Mus musculus; assay: Effect on orthotopic tumor mass in human MDA-MB-231 cells xenografted athymic nude mouse mammary fat pad at 25 to 50 mg/kg, ip administered every other day for 3 weeks
[5] = system: MDA-MB-231; assay: Inhibition of TGF-beta-induced PTHrP secretion in human MDA-MB-231 cells at 100 uM treated 4 hrs before TGF-beta challenge measured after 24 hrs by radioimmunoassay; type: functional, cell-based
Method in brief: (§2)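 MDA-MB-231 plated at 5 × 10^4 cells/cm2 and held overnight in DMEM with 10% FBS. Pre-treated 4 h with compound (0.1–100 μM in methods; 0.1–300 μM in legend) in 2% FBS, then recombinant human TGF-β1 (5 ng/mL) or medium alone for 24 h. PTHrP measured in conditioned media by radioimmunoassay, n = 4 wells/group. IC50 from four-parameter logistic fit.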

[6] = system: MDA-MB-231; assay: Inhibition of osteolytic bone metastases in human MDA-MB-231 cells xenografted in athymic nude mouse left cardiac ventricle assessed as reduction in lytic bone lesion area at 25 to 50 mg/kg, ip administered every other day for 3 weeks measured on day 21 relative to control; type: functional, Heart left ventricle; settings: dose mg/kg 25-50; route intraperitoneal
Method in brief: (§3)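 Four-week female athymic nude mice inoculated with 1 × 10^5 MDA-MB-231 cells in 0.1 mL PBS into the left cardiac ventricle. Dosed ip at 25 or 50 mg/kg or vehicle every other day from day 1 for 21 days, n = 11/group. Lytic lesion area quantified on radiographs on days 12, 16 and 21. Two-way ANOVA with Bonferroni.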

[7] = system: MDA-MB-231; assay: Inhibition of osteolytic bone metastases in human MDA-MB-231 cells xenografted in athymic nude mouse left cardiac ventricle assessed as reduction of bone-tumor interface at 25 mg/kg, ip administered every other day for 3 weeks; type: functional; settings: MDA-MB-231, Heart left ventricle, 504 h, route intraperitoneal
Method in brief: (§4)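 Intracardiac MDA-MB-231 model in nude mice, dosed ip every other day for 21 days. Mid-sagittal tibia and femur sections TRAP-stained. TRAP+ multinucleated (>3 nuclei) cells counted at 40x along the tumor-bone interface. Expressed as osteoclasts per mm of interface.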

[8] = system: Mus musculus; assay: Toxicity in human MDA-MB-231 cells xenografted athymic nude mouse left cardiac ventricle assessed as effect on white blood cells at 25 mg/kg, ip administered every other day for 3 weeks (reference value: 5.84 +/- 1.3 K/uL); settings: in vivo, 504 h
[9] = system: Mus musculus; assay: Toxicity in human MDA-MB-231 cells xenografted athymic nude mouse left cardiac ventricle assessed as effect on platelets at 25 mg/kg, ip administered every other day for 3 weeks (reference value: 513 +/- 54 K/uL); type: organism-based, Heart; parameters: dose 25 mg/kg, route intraperitoneal; settings: in vivo, 504 h
[10] = system: MDA-MB-231; assay: Inhibition of TGF-beta-induced PTHrP secretion in human MDA-MB-231 cells treated 4 hrs before TGF-beta challenge measured after 24 hrs by radioimmunoassay; type: functional, cell-based; settings: for minimal effective concentration: read-out: MEC; method in brief: as §2
[11] = system: MDA-MB-231; assay: Inhibition of osteolytic bone metastases in human MDA-MB-231 cells xenografted in athymic nude mouse left cardiac ventricle assessed as improvement in host survival at 25 to 50 mg/kg, ip administered every other day for 3 weeks measured on day 16 relative to vehicle-treated control; type: functional, organism-based; settings: Heart left ventricle
Method in brief: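 Intracardiac MDA-MB-231 nude mice (n = 11/group) dosed ip every other day for 3 weeks. Survival shown by Kaplan–Meier and analyzed by logrank test with post-hoc logrank test for trend.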

[12] = biological target: MAP kinase p38 (Homo sapiens) (UniProt O15264+Q15759+Q16539+P53778); assay: Inhibition of TGF-beta-induced p38 phosphorylation in human MDA-MB-231 cells treated 12 hrs before TGF-beta challenge measured after 1 hr by Western blotting; type: cell-based; method in brief: as §1
[13] = system: Mus musculus; assay: Toxicity in human MDA-MB-231 cells xenografted athymic nude mouse left cardiac ventricle assessed as effect on hematocrit at 25 mg/kg, ip administered every other day for 3 weeks (reference value: 30.2 +/- 1.5%); type: organism-based, Heart; parameters: dose 25 mg/kg, route intraperitoneal; settings: in vivo, 504 h
[14] = system: Mus musculus; assay: Toxicity in human MDA-MB-231 cells xenografted athymic nude mouse left cardiac ventricle assessed as effect on platelets at 50 mg/kg, ip administered every other day for 3 weeks (reference value: 513 +/- 54 K/uL); type: organism-based, Heart; parameters: dose 50 mg/kg, route intraperitoneal; settings: in vivo, 504 h
[15] = system: Mus musculus; assay: Toxicity in human MDA-MB-231 cells xenografted athymic nude mouse left cardiac ventricle assessed as effect on hematocrit at 50 mg/kg, ip administered every other day for 3 weeks (reference value: 30.2 +/- 1.5%); type: organism-based, Heart; parameters: dose 50 mg/kg, route intraperitoneal; settings: in vivo, 504 h
[16] = system: Mus musculus; assay: Toxicity in human MDA-MB-231 cells xenografted athymic nude mouse left cardiac ventricle assessed as effect on alanine aminotransferase at 50 mg/kg, ip administered every other day for 3 weeks (reference value: 7.04 +/- 2.2 U/L); type: organism-based, Heart; parameters: dose 50 mg/kg, route intraperitoneal; settings: in vivo, 504 h
[17] = system: Mus musculus; assay: Toxicity in human MDA-MB-231 cells xenografted athymic nude mouse left cardiac ventricle assessed as effect on bone-forming osteoblast cell at 25 to 50 mg/kg, ip administered every other day for 3 weeks; type: organism-based, Heart; parameters: dose 25-50 mg/kg, route intraperitoneal; settings: in vivo, 504 h
[18] = system: Mus musculus; assay: Toxicity in human MDA-MB-231 cells xenografted athymic nude mouse left cardiac ventricle assessed as effect on white blood cells at 50 mg/kg, ip administered every other day for 3 weeks (reference value: 5.84 +/- 1.3 K/uL); settings: in vivo, 504 h
[19] = system: Mus musculus; assay: Toxicity in human MDA-MB-231 cells xenografted athymic nude mouse left cardiac ventricle assessed as effect on spleen weight at 25 mg/kg, ip administered every other day for 3 weeks (reference value: 0.134 +/- 0.02 gram); type: organism-based; parameters: dose 25 mg/kg, route intraperitoneal; settings: in vivo, 504 h
[20] = system: MDA-MB-231; assay: Inhibition of osteolytic bone metastases in human MDA-MB-231 cells xenografted in athymic nude mouse left cardiac ventricle assessed as effect on tumor burden at 25 to 50 mg/kg, ip administered every other day for 3 weeks by histological analysis; type: functional, organism-based; settings: Heart left ventricle
Method in brief: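 Intracardiac MDA-MB-231 model in female nude mice, dosed ip every other day for 21 days, n = 11/group. Hindlimbs harvested day 21, formalin-fixed and EDTA-decalcified. Tumor area measured blinded on mid-sagittal 5 μm H&E sections of tibiae and femora at 10x magnification.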

[21] = system: MDA-MB-231; assay: Inhibition of osteolytic bone metastases in human MDA-MB-231 cells xenografted in athymic nude mouse left cardiac ventricle assessed as reduction in lytic bone lesion area at 25 to 50 mg/kg, ip administered every other day for 3 weeks measured on day 16 relative to control; type: functional, Heart left ventricle; settings: dose mg/kg 25-50; route intraperitoneal; method in brief: as §3
[22] = system: MDA-MB-231; assay: Inhibition of osteolytic bone metastases in human MDA-MB-231 cells xenografted in athymic nude mouse left cardiac ventricle assessed as reduction of bone-tumor interface at 50 mg/kg, ip administered every other day for 3 weeks; type: functional; settings: MDA-MB-231, Heart left ventricle, 504 h, route intraperitoneal; method in brief: as §4
[23] = system: MDA-MB-231; assay: Inhibition of osteolytic bone metastases in human MDA-MB-231 cells xenografted in athymic nude mouse left cardiac ventricle assessed as improvement in body weight at 25 to 50 mg/kg, ip administered every other day for 3 weeks measured on day 16 relative to vehicle-treated control; type: functional, organism-based; settings: Heart left ventricle
[24] = system: Mus musculus; assay: Toxicity in human MDA-MB-231 cells xenografted athymic nude mouse left cardiac ventricle assessed as effect on liver weight at 50 mg/kg, ip administered every other day for 3 weeks (reference value: 1 +/- 0.10 gram); type: organism-based, Heart; parameters: dose 50 mg/kg, route intraperitoneal; settings: in vivo, 504 h
[25] = system: MDA-MB-231; assay: Inhibition of TGF-beta-induced Ets-1 expression in human MDA-MB-231 cells treated 12 hrs before TGF-beta challenge measured after 1 hr by Western blotting
[26] = system: Mus musculus; assay: Toxicity in human MDA-MB-231 cells xenografted athymic nude mouse left cardiac ventricle assessed as effect on spleen weight at 50 mg/kg, ip administered every other day for 3 weeks (reference value: 0.134 +/- 0.02 gram); type: organism-based; parameters: dose 50 mg/kg, route intraperitoneal; settings: in vivo, 504 h
[27] = system: MDA-MB-231; assay: Cytotoxicity against human MDA-MB-231 cells assessed as cell viability by MTT assay; type: cell-based
Method in brief: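 MDA-MB-231 plated at 5 × 10^4 cells/cm2 and held overnight in DMEM with 10% FBS at 37°C and 5% CO2. Pre-incubated 4 h with compound in 2% FBS DMEM, then medium refreshed with TGF-β1 (5 ng/mL) for 24 h. Cell number read by MTT reduction.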

[28] = system: MDA-MB-231; assay: Inhibition of osteolytic bone metastases in human MDA-MB-231 cells xenografted in athymic nude mouse left cardiac ventricle assessed as reduction of bone lysis at 25 to 50 mg/kg, ip administered every other day for 3 weeks measured on day 21; type: functional, Heart left ventricle; settings: dose mg/kg 25-50; route intraperitoneal; method in brief: as §3
[29] = biological target: Mothers against decapentaplegic homolog 3 (Homo sapiens) (UniProt P84022); assay: Inhibition of TGF-beta-induced Smad3 phosphorylation in human MDA-MB-231 cells treated 12 hrs before TGF-beta challenge measured after 1 hr by Western blotting; type: cell-based; method in brief: as §1
Mothers against decapentaplegic homolog 3 (Homo sapiens), sequence (P84022 2-425 limits assumed): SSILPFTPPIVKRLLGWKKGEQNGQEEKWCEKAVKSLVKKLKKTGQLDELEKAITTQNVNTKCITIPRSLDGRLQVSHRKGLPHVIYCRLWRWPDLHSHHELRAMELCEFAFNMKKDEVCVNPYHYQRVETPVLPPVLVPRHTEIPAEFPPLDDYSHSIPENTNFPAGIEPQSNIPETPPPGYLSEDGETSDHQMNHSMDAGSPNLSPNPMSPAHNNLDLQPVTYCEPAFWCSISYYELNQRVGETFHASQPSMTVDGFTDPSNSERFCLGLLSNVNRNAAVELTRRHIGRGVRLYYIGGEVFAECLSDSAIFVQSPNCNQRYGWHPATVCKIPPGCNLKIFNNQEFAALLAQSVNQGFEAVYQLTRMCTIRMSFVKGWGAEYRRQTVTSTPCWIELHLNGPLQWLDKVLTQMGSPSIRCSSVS

| inhibition [1] | pIC50 [10] | inhibition [12] | Structure (SMILES) | Activity [2] [g] | Activity [3] [U/L] | Activity [4] | inhibition [5] | inhibition (INH) [6] [%] | inhibition in vivo at 25 mg/kg [7] [%] | Activity [8] [K/uL] | Activity [9] [K/uL] | inhibition [10] | minimal effective concentration [10] [µM] | Activity [11] | Activity [13] [%] | Activity [14] [K/uL] | Activity [15] [%] | Activity [16] [U/L] | Activity [17] | Activity [18] [K/uL] | other results |
| --- | --- | --- | --- | --- | --- | --- | --- | --- | --- | --- | --- | --- | --- | --- | --- | --- | --- | --- | --- | --- | --- |
| Active | 4.62 | inactive | O=C(/C=C/c1ccc(O)cc1)CC(=O)/C=C/c1ccc(O)cc1 [BISDEMETHOXYCURCUMIN] | 0.987 | 7.13 | inactive | Active | 57 | 53 | 4.69 | 485 | Dose-dependent effect | 13 | Active | 30.6 | 589 | 31.1 | 5.02 | Non-toxic | 6.83 | Activity [19]: 0.129 g; inhibition [20]: inactive; inhibition (INH) [21]: 51%; inhibition in vivo at 50 mg/kg [22]: 48%; Activity [23]: Active; Activity [24]: 1.1 g; inhibition [25]: Active; Activity [26]: 0.139 g; MTC [27]: 82 µM; inhibition (INH) [28]: >50%; inhibition [29]: Active |
| Active | 4.62 | inactive | COc1cc(/C=C/C(=O)CC(=O)/C=C/c2ccc(O)c(OC)c2)ccc1O [CURCUMIN] | 0.987 | 7.13 | inactive | Active | 57 | 53 | 4.69 | 485 | Dose-dependent effect | 13 | Active | 30.6 | 589 | 31.1 | 5.02 | Non-toxic | 6.83 | Activity [19]: 0.129 g; inhibition [20]: inactive; inhibition (INH) [21]: 51%; inhibition in vivo at 50 mg/kg [22]: 48%; Activity [23]: Active; Activity [24]: 1.1 g; inhibition [25]: Active; Activity [26]: 0.139 g; MTC [27]: 82 µM; inhibition (INH) [28]: >50%; inhibition [29]: Active |
| Active | 4.62 | inactive | COc1cc(/C=C/C(O)=C/C(=O)/C=C/c2ccc(O)cc2)ccc1O [DEMETHOXYCURCUMIN] | 0.987 | 7.13 | inactive | Active | 57 | 53 | 4.69 | 485 | Dose-dependent effect | 13 | Active | 30.6 | 589 | 31.1 | 5.02 | Non-toxic | 6.83 | Activity [19]: 0.129 g; inhibition [20]: inactive; inhibition (INH) [21]: 51%; inhibition in vivo at 50 mg/kg [22]: 48%; Activity [23]: Active; Activity [24]: 1.1 g; inhibition [25]: Active; Activity [26]: 0.139 g; MTC [27]: 82 µM; inhibition (INH) [28]: >50%; inhibition [29]: Active |
